Reference: ChEMBL document CHEMBL1142874, “Design and synthesis of anticonvulsants from a combined phthalimide-GABA-anilide and hydrazone pharmacophore” (Eur J Med Chem, 2007)
Calls of active or inactive are those of the source. No cut-off for these calls is given here.

How the values were obtained:
Mus musculus [1] = test: Anticonvulsant activity in Albino CF1 mouse upto 300 mg/kg, ip in maximal electroshock seizure test; type: functional, organism-based; parameters: dose 300 mg/kg
Procedure, shortened: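 Mice dosed i.p. (0.01 mL/g) at 30, 100 and 300 mg/kg. Electroshock challenge run 30 min and 4 h after dosing.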

Mus musculus [2] = test: Anticonvulsant activity against subcutaneous pentylenetetrazole-induced seizure in Albino CF1 mouse at 300 mg/kg, ip after 0.5 hrs; type: functional, organism-based; parameters: dose 300 mg/kg
Procedure, shortened: (§1)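 Test compounds given i.p. to mice at 0.01 mL/g, at 30, 100 or 300 mg/kg. The seizure challenge followed at 0.5 h and at 4 h after dosing. The value recorded is the lowest dose that protected half or more of the mice. Where no activity was seen, the maximum dose given was 300 mg/kg.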

Mus musculus [3] = test: Anticonvulsant activity against subcutaneous pentylenetetrazole-induced seizure in Albino CF1 mouse at 300 mg/kg, ip after 4 hrs; type: functional, organism-based; parameters: dose 300 mg/kg; procedure, shortened: as §1
Mus musculus [4] = test: Anticonvulsant activity against subcutaneous strychnine-induced seizure in Albino CF1 mouse at 300 mg/kg, ip after 0.5 hrs; type: functional, organism-based; parameters: dose 300 mg/kg; procedure, shortened: as §1
Mus musculus [5] = test: Anticonvulsant activity against intraperitoneal picrotoxin-induced seizure in Albino CF1 mouse at 300 mg/kg, ip after 0.5 hrs; type: functional, organism-based; parameters: dose 300 mg/kg
Procedure, shortened: (§2)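 Mice received the test compound by intraperitoneal injection at 30, 100 or 300 mg/kg. They were then challenged with intraperitoneal picrotoxin and scored for anticonvulsant protection 0.5 h or 4 h after dosing. The value recorded is the lowest dose that protected half or more of the mice. A dash means no activity up to 300 mg/kg.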

Mus musculus [6] = test: Anticonvulsant activity against intraperitoneal picrotoxin-induced seizure in Albino CF1 mouse at 300 mg/kg, ip after 4 hrs; type: functional, organism-based; parameters: dose 300 mg/kg; procedure, shortened: as §2
Mus musculus [7] = test: Neurotoxicity in Albino CF1 mouse at 300 mg/kg, ip after 0.5 hrs by Rotarod test; type: toxicity, organism-based; parameters: dose 300 mg/kg, route intraperitoneal; details: in vivo
Procedure, shortened: (§3)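 Rotarod test in mice pre-trained to stay on the rod for two consecutive 90 s trials. Compounds given i.p. at 30, 100 or 300 mg/kg, with testing at 0.5 h and 4 h. Deficit was scored as failure to keep balance on the rod for 1 min in each of three trials. The value recorded is the lowest dose affecting half or more of the mice.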

Mus musculus [8] = test: Neurotoxicity in Albino CF1 mouse at 300 mg/kg, ip after 4 hrs by Rotarod test; type: toxicity, organism-based; parameters: dose 300 mg/kg, route intraperitoneal; details: in vivo; procedure, shortened: as §3
Mus musculus [9] = test: Anticonvulsant activity against subcutaneous strychnine-induced seizure in Albino CF1 mouse at 300 mg/kg, ip after 4 hrs; type: functional, organism-based; parameters: dose 300 mg/kg; procedure, shortened: as §1
Mus musculus [10] = test: Anticonvulsant activity against intraperitoneal picrotoxin-induced seizure in Albino CF1 mouse at 100 mg/kg, ip after 0.5 hrs; type: functional, organism-based; parameters: dose 100 mg/kg; procedure, shortened: as §2
Mus musculus [11] = test: Neurotoxicity in Albino CF1 mouse at 100 mg/kg, ip after 0.5 hrs by Rotarod test; type: toxicity, organism-based; parameters: dose 100 mg/kg, route intraperitoneal; details: in vivo; procedure, shortened: as §3
Mus musculus [12] = test: Neurotoxicity in Albino CF1 mouse at 100 mg/kg, ip after 4 hrs by Rotarod test; type: toxicity, organism-based; parameters: dose 100 mg/kg, route intraperitoneal; details: in vivo; procedure, shortened: as §3
Mus musculus [13] = test: Anticonvulsant activity against subcutaneous strychnine-induced seizure in Albino CF1 mouse at 100 mg/kg, ip after 0.5 hrs; type: functional, organism-based; parameters: dose 100 mg/kg; procedure, shortened: as §1
Mus musculus [14] = test: Anticonvulsant activity against subcutaneous strychnine-induced seizure in Albino CF1 mouse at 100 mg/kg, ip after 4 hrs; type: functional, organism-based; parameters: dose 100 mg/kg; procedure, shortened: as §1
Mus musculus [15] = test: Anticonvulsant activity against intraperitoneal picrotoxin-induced seizure in Albino CF1 mouse at 100 mg/kg, ip after 4 hrs; type: functional, organism-based; parameters: dose 100 mg/kg; procedure, shortened: as §2

SMILES	Activity (Mus musculus [1])	Activity (Mus musculus [2])	Activity (Mus musculus [3])	Activity (Mus musculus [4])	Activity (Mus musculus [5])	Activity (Mus musculus [6])	Activity (Mus musculus [7])	Activity (Mus musculus [8])	Activity (Mus musculus [9])	Activity (Mus musculus [10])	Activity (Mus musculus [11])	Activity (Mus musculus [12])	Activity (Mus musculus [13])	Activity (Mus musculus [14])	Activity (Mus musculus [15])
O=C(CCCN1C(=O)c2ccccc2C1=O)Nc1cccc(F)c1	inactive	inactive	inactive	Active	Active	Active	Active	Not Active	Active						
Cc1ccc(NC(=O)CCCN2C(=O)c3ccccc3C2=O)cc1	inactive	inactive	inactive	Active	Active	inactive	Not Active	Active	inactive						
O=C(CCCN1C(=O)c2ccccc2C1=O)N/N=C\c1ccccc1O	inactive	inactive	inactive	inactive	Active	inactive	Not Active	Not Active	inactive						
O=C(CCCN1C(=O)c2ccccc2C1=O)Nc1ccccc1Br	inactive	inactive	inactive	inactive		Active	Not Active	Not Active	inactive	Active					
O=C1NC(=O)C(c2ccccc2)(c2ccccc2)N1 [PHENYTOIN]	inactive	inactive	inactive	inactive	inactive	inactive			inactive		Active	Active			
O=C(CCCN1C(=O)c2ccccc2C1=O)Nc1ccccc1C(F)(F)F	inactive	inactive	inactive	Active	Active	inactive	Not Active	Active	inactive						
C/C(=N/NC(=O)CCCN1C(=O)c2ccccc2C1=O)c1ccccc1O	inactive	inactive	inactive			Active	Not Active	Not Active		Active			Active	Active	
CCC1(C)CC(=O)NC1=O (stereo not given) [ETHOSUXIMIDE]	inactive	Active	inactive	inactive	inactive	inactive	Not Active	Not Active	inactive						
C/C(=N/NC(=O)CCCN1C(=O)c2ccccc2C1=O)c1ccccc1	inactive	inactive	inactive				Not Active	Not Active		Active			Active	Active	Active
CC/C(C)=N/NC(=O)CCCN1C(=O)c2ccccc2C1=O	inactive	inactive	inactive	inactive	Active	inactive	Not Active	Not Active	inactive						
